For assay [1], the target named is biotinylated STARD3 FFAT peptide (residues 200-216), pS209 (human). Nature of the assay: SPR. For orientation: In SPR one partner is held on a chip, and binding of the other changes the refractive index at the surface.
The target of assay [2] is biotinylated STARD3 FFAT peptide (residues 200-216), pS209 + pS213 (human). Nature of the assay: SPR.
Assay [3] deals with T1, recombinant MSP domain of MOSPD2 K363L (human, UniProt Q8NHP6 282-490, K363L).
T1 sequence (looked up): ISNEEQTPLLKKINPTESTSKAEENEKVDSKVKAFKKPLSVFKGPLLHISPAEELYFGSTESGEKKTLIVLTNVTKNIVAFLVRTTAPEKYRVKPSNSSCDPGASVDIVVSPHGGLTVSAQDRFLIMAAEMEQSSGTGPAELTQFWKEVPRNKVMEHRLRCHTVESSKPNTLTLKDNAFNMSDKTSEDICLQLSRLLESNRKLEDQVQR
In words: pull-down.

Assay [4] has as its target T2, recombinant MSP domain of VAP-A (8-212), C-terminal His6 (human, UniProt Q9P0L0 8-212).
T2 sequence (looked up): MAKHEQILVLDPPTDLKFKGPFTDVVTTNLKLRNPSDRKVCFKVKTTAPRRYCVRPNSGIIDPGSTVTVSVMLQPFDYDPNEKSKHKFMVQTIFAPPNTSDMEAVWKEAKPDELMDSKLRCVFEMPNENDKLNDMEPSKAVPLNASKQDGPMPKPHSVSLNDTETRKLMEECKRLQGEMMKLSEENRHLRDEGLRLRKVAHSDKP
In words: pull-down.

Assay [5] concerns the target recombinant MSP domain of VAP-B (1-210), C-terminal His6 (human, UniProt O95292 1-210). In words: pull-down.
For assay [6], the target named is T3, recombinant MSP domain of MOSPD2 (282-490), C-terminal His6 (human, UniProt Q8NHP6 282-490).
T3 sequence (looked up): T1 sequence (looked up) with L82K
Nature of the assay: pull-down.

For assay [7], the target named is T4, recombinant MSP domain of VAP-A K50L (human, UniProt Q9P0L0 8-212, K50L).
T4 sequence (looked up): T2 sequence (looked up) with K43L
Nature of the assay: pull-down.

The target in assay [8] is recombinant MSP domain of VAP-B K43L (human, UniProt O95292 1-210, K43L). In words: pull-down.
Chain of recombinant MSP domain of VAP-B K43L (O95292 1-210 K43L): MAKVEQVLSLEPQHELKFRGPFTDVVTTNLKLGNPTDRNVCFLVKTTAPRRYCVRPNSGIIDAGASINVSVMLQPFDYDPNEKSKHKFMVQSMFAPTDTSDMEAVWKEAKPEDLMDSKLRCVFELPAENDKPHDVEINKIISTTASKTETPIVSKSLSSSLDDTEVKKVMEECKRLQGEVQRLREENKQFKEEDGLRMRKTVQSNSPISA
Assay [9] concerns the target T2, recombinant MSP domain of VAP-A …. Nature of the assay: crystal structure.
Assay [10] addresses T5, recombinant MSP domain of MOSPD2 (315-445) (human, UniProt Q8NHP6 315-445).
T5 sequence (looked up): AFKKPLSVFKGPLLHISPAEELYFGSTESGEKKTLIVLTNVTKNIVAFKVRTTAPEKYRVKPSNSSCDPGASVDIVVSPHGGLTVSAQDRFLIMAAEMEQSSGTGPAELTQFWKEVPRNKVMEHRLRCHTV
Nature of the assay: crystal structure.

A short description of assay [11]: DHE transport assay between liposomes. In kind it is biochemical. To be noted: per cSTD3; absence of functional VAP; 37°C; n = 4. In a few lines:
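LA liposomes (DOPC, 3 mol% MPB-PE; 62.5 µM total lipids final) were preincubated 5 min with 475 nM cSTD3 or pS209 cSTD3 in TN3 buffer (50 mM Tris-HCl pH 8, 75 mM NaCl) at 37°C with stirring. Read-out was DNS-PE emission at 525 nm with excitation at 310 nm. Transport was expressed as mol% DHE = 10×(F−F0)/(Fmax−F0), with F0 set by 10 mM methyl-β-cyclodextrin.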

8 molecules from article PMC7705450 (The EMBO Journal, 2020) can be followed below.

Numbering of substitutions follows the chain as printed. Square brackets hold non-standard residues; d marks the D form. Ends that are not written are not given here. * marks the point of attachment. Biotin = O=C1N[C@H]2[C@H](CS[C@H]2CCCCC(=O)*)N1; pS = N[C@@H](COP(=O)(O)O)C(=O)O

Chain of recombinant MSP domain of VAP-B (1-210), C-terminal His6 (O95292 1-210): as the sequence (O95292 1-210 K43L) above, with L43K counted along it

As a reminder, the Kd is the equilibrium constant for the complex coming apart. In [1], “recombinant MSP domain of VAP-A (8-212), C-terminal His6 (from UniProt Q9P0L0 8-212) (domain or fragment)” yielded a Kd of 5.6 µM.

On to “recombinant MSP domain of VAP-B (1-210), C-terminal His6 (from UniProt O95292 1-210) (domain or fragment)”, for which the Kd in assay [1] amounted to 7.1 µM. Turning to “recombinant MSP domain of MOSPD2 (282-490), C-terminal His6 (from UniProt Q8NHP6 282-490) (domain or fragment)”, the figures for the Kd in [1] and in assay [2] were 1.1 µM and 0.35 µM, respectively. As to Biotin-GAMRSILSEDEFYDALSDSES [biotinylated ORP1 FFAT peptide (residues 469-485)], the binding result in [3], in assay [4], in assay [5], in assay [6], in assay [7] and in assay [8] was “binds” throughout. As to Biotin-GAMRGALSEGQFY[pS]PPE[pS]FAG [biotinylated STARD3 FFAT peptide (residues 200-216), pS209 + pS213], the binding result in assay [3] is on record as “binds”. Regarding GAL[pS]EGQFY[pS]PPE[pS]FAG [phosphorylated FFAT peptide of STARD3 used for crystallisation with VAP-A (GALpSEGQFYpSPPEpSFAG)], the binding result in [9] was “binds”. In the case of CLFSGAL[pS]EGQFY[pS]PPE[pS]FAG, in assay [10], the binding result is “binds”.

B1: cSTD3 (protein)
chain: CLFSGALSEGQFYSPPESFAGSDNESDEEVAGKKSFSAQEREYIRQGKEATAVVDQILAQEENWKFEKNNEYGDTVYTIEVPFHGKTFILKTFLPCPAELVYQEVILQPERMVLWNKTVTACQILQRVEDNTLISYDVSAGAAGGVVSPRDFVNVRRIERRRDRYLSSGIATSHSAKPPTHKYVRGENGPGGFIVLKSASNPRVCTFVWILNTDLKGRLPRYLIHQSLAATMFEFAFHLRQRISELGARA
modifications: left off: GST, N-terminal, cleaved
For the molecule B1, the “Initial DHE transport rate” value in assay [11] was 10.45 DHE molecules/min.
